Values after ≈ are worked out from the molar mass of the structure shown. Active and inactive are the calls of the source. The rule behind the calls is not given here. A value given as a limit tells only on which side of the number the result lay.

The values below come from ChEMBL document CHEMBL1806425, “Design and synthesis of 4-amino-2-phenylquinazolines as novel topoisomerase I inhibitors with molecular modeling” (Bioorg Med Chem, 2011).

One experiment relates to A549. Kind of experiment: Cytotoxicity against human A549 cells by sulforhodamine B assay. The experiment is classed as functional, cell-based. (In SRB staining, fixed cells bind dye roughly in proportion to their protein.)
For the next experiment, the system named is HCT-15. Kind of experiment: Cytotoxicity against human HCT15 cells by sulforhodamine B assay. The experiment is classed as functional, cell-based.
The subject of a further experiment is SK-OV-3. Kind of experiment: Cytotoxicity against human SKOV3 cells by sulforhodamine B assay. In kind it is functional, cell-based.
The test system of the next experiment is SK-MEL-2. The experiment is described as follows: Cytotoxicity against human SK-MEL-2 cells by sulforhodamine B assay. The experiment is classed as functional, cell-based.
The species named for experiment [1] is Bos taurus. Kind of experiment: Inhibition of calf thymus DNA topoisomerase I assessed as relaxation of supercoiled DNA pBR322 at 100 ug/ml after 30 mins by agarose gel electrophoresis relative to camptothecin. Put shortly:
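Relaxation of 200 ng pBR322 supercoiled plasmid by 2 units calf thymus topo I, incubated with or without compound (20 mM DMSO stocks) for 30 min at 37 °C. Buffer: 35 mM Tris–HCl pH 8.0, 72 mM KCl, 5 mM MgCl2, 5 mM DTT, 2 mM spermidine, 0.01% BSA. The reaction was stopped with SDS/glycerol dye, then run on 1% agarose in TAE at 15 V for 6 h and stained.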

For experiment [2], the species on record is Bos taurus. The experiment is described as follows: Inhibition of calf thymus DNA topoisomerase I assessed as relaxation of supercoiled DNA pBR322 at 10 to 100 ug/ml after 30 mins by agarose gel electrophoresis. The gist of the method:
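Relaxation of supercoiled pBR322 plasmid DNA (200 ng) by 2 units calf thymus topo I, incubated with or without compound at 37 °C for 30 min. Buffer: 35 mM Tris–HCl pH 8.0, 72 mM KCl, 5 mM MgCl2, 5 mM DTT, 2 mM spermidine, 0.01% BSA. Stopped with SDS/dye/glycerol solution. Run on 1% agarose gel in TAE at 15 V for 6 h, then stained. Compound stocks were 20 mM in DMSO.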

With `Cl.c1ccc(CNc2nc(-c3ccccc3)nc3ccccc23)cc1`, the IC50 (in general, the concentration that inhibits the measured activity by half) was found to be 9.79 µg/mL in the experiment on A549, 6.13 µg/mL with HCT-15, 9.5 µg/mL with SK-OV-3 and 15.8 µg/mL in the experiment on SK-MEL-2.
With `CNc1nc(-c2ccccc2)nc2ccccc12`, the IC50 with A549 worked out at 29.3 µg/mL (≈ 125 µM); in the experiment with HCT-15, 21.2 µg/mL (≈ 90 µM); in the experiment on SK-OV-3, 33.6 µg/mL (≈ 143 µM); with SK-MEL-2, 24.4 µg/mL (≈ 104 µM). For the same molecule, the inhibition entry in the experiment filed under Bos taurus [1] is “inactive”.
Regarding `CN1CCCN(c2nc(-c3ccccc3)nc3ccccc23)CC1`, the IC50 was 24.1 µg/mL (≈ 75.7 µM) in the experiment with A549, 20.1 µg/mL (≈ 63.1 µM) in the experiment on HCT-15, 26.1 µg/mL (≈ 82 µM) in the experiment on SK-OV-3 and 36.5 µg/mL (≈ 115 µM) with SK-MEL-2. Besides, the inhibition entry in the experiment filed under Bos taurus [1] was “Active”.
As for `COc1cccc2c1C(=O)c1c(O)c3c(c(O)c1C2=O)C[C@@](O)(C(=O)CO)C[C@@H]3O[C@H]1C[C@H](N)[C@H](O)[C@H](C)O1` [DOXORUBICIN], the values for the IC50 in the experiment on HCT-15, in the experiment on SK-OV-3 and with SK-MEL-2 were 0.05 µg/mL (≈ 0.092 µM), 0.08 µg/mL (≈ 0.147 µM) and 0.09 µg/mL (≈ 0.166 µM), respectively.
`c1ccc(CNc2nc(-c3ccccc3)nc3ccccc23)cc1`: the IC50 turned out to be 15.1 µg/mL (≈ 48.6 µM) with A549, 13.9 µg/mL (≈ 44.7 µM) in the experiment with HCT-15, 31.7 µg/mL (≈ 102 µM) in the experiment with SK-OV-3 and 31.2 µg/mL (≈ 100 µM) in the experiment with SK-MEL-2.
For `COC(=O)CNc1nc(-c2ccccc2)nc2ccccc12`, the IC50 came out at 36.3 µg/mL (≈ 124 µM) in the experiment with A549, 37.5 µg/mL (≈ 128 µM) in the experiment on HCT-15, 35.5 µg/mL (≈ 121 µM) with SK-OV-3 and 37.6 µg/mL (≈ 128 µM) in the experiment with SK-MEL-2. In addition, the inhibition entry in the experiment filed under Bos taurus [1] was “Active”.
As to `CC(C)Nc1nc(-c2ccccc2)nc2ccccc12`, the IC50 in the experiment with A549 stood at 7.53 µg/mL (≈ 28.6 µM); with HCT-15, 4.11 µg/mL (≈ 15.6 µM); in the experiment on SK-OV-3 it was 16.9 µg/mL (≈ 64.2 µM); in the experiment on SK-MEL-2, 16.5 µg/mL (≈ 62.5 µM). For the same molecule, the inhibition result in the experiment listed under Bos taurus [1] is “Active”.
Regarding `c1ccc(-c2nc(NC3CCCCC3)c3ccccc3n2)cc1`, the IC50 is 7.23 µg/mL (≈ 23.8 µM) in the experiment with A549, 2.76 µg/mL (≈ 9.1 µM) in the experiment with HCT-15, 9.82 µg/mL (≈ 32.4 µM) with SK-OV-3 and 9.63 µg/mL (≈ 31.7 µM) with SK-MEL-2. Also, the inhibition result in the experiment listed under Bos taurus [1] is “Active”.
In the case of `CN1CCN(c2nc(-c3ccccc3)nc3ccccc23)CC1`, the half-inhibitory concentration (IC50) came out at 26.9 µg/mL (≈ 88.3 µM) in the experiment on A549, 22.4 µg/mL (≈ 73.5 µM) with HCT-15, 26.8 µg/mL (≈ 88.2 µM) in the experiment on SK-OV-3 and 37 µg/mL (≈ 122 µM) with SK-MEL-2. In addition, the inhibition entry in the experiment filed under Bos taurus [1] is “Active”.
Consider `c1ccc(-c2nc(N3CCOCC3)c3ccccc3n2)cc1`, for which the IC50 with A549 was 52.8 µg/mL (≈ 181 µM); in the experiment on HCT-15, 51.8 µg/mL (≈ 178 µM); with SK-OV-3 it was 57 µg/mL (≈ 196 µM); in the experiment with SK-MEL-2, 65.2 µg/mL (≈ 224 µM). The inhibition result in the experiment filed under Bos taurus [1] was “Active”.
In the case of `CN(C)CCN(C)c1nc(-c2ccccc2)nc2ccccc12`, the IC50 in the experiment with A549 turned out to be 28.1 µg/mL (≈ 91.8 µM); with HCT-15 it was 26.5 µg/mL (≈ 86.4 µM); in the experiment with SK-OV-3 it was 25.5 µg/mL (≈ 83.3 µM); with SK-MEL-2 it was 28.9 µg/mL (≈ 94.4 µM). In addition, the inhibition result in the experiment filed under Bos taurus [1] is “Active”.
In the case of `CC[C@@]1(O)C(=O)OCc2c1cc1n(c2=O)Cc2cc3ccccc3nc2-1` [CAMPTOTHECIN], the IC50 in the experiment with A549 came to 0.072 µg/mL (≈ 0.207 µM); in the experiment on HCT-15, 0.096 µg/mL (≈ 0.276 µM); in the experiment with SK-OV-3 it was 1.54 µg/mL (≈ 4.42 µM); in the experiment with SK-MEL-2, 6.88 µg/mL (≈ 19.7 µM). Moreover, the inhibition result in the experiment filed under Bos taurus [2] is “Active”.
`COCCNc1nc(-c2ccccc2)nc2ccccc12`: the IC50 was found to be 27.4 µg/mL (≈ 98.3 µM) in the experiment with A549, 26.8 µg/mL (≈ 96.1 µM) in the experiment with HCT-15, 22.9 µg/mL (≈ 82 µM) with SK-OV-3 and 27.6 µg/mL (≈ 98.9 µM) in the experiment on SK-MEL-2. In addition, the inhibition result in the experiment listed under Bos taurus [1] is “Active”.
As to `CCOC(=O)CCNc1nc(-c2ccccc2)nc2ccccc12.Cl`, the IC50 with A549, in the experiment on HCT-15, in the experiment with SK-OV-3 and in the experiment on SK-MEL-2 was over 100 µg/mL in each case. In the experiment filed under Bos taurus [1], the inhibition entry is “inactive”.
